Our source for the IC50 values is PubChem BioAssay AID651943 (The Scripps Research Institute Molecular Screening Center, 2012).

The IC50 is the concentration needed to halve the response being measured.

For the assay, the system named is E. coli V66 growth, OD600 absorbance, 18 h. As to the kind of experiment: bacterial growth inhibition, late-stage follow-up, counter-screen for AddAB helicase-nuclease inhibitor project, absorbance, dose response, round 2 (AID 651943). An outline of the steps: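 System: uninfected E. coli strain V66, RecBCD+ / Control set: ciprofloxacin 0.95 µg/mL as high control, DMSO as low control / Schedule: 18 h compound exposure, 37 °C / Technique: optical density by absorbance at 600 nm / Replicates: triplicate wells per compound concentration / Dosing: 10 concentrations, 1:3 steps, highest 118.6 µM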
Background: The purpose of a counterscreen is to sort out artefacts and off-target activity.

The source made the active and inactive calls.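 Rule for the calls: active = bacterial viability inhibition with half-maximal concentration IC50 at or below 10 µM; inactive = the rest.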 Bounds are passed on as bounds.

For `CCn1cc(C(=O)O)c(=O)c2cnc(N3CCN(C(=S)Nc4ccccc4F)CC3)nc21`, the IC50 was > 119 µM (inactive). With `CCn1cc(C(=O)O)c(=O)c2cnc(N3CCN(C(=S)Nc4cccc(C(F)(F)F)c4)CC3)nc21` the figure was 34.4 µM (inactive); with `CCn1cc(C(=O)O)c(=O)c2cnc(N3CCN(C(=S)NCc4ccccc4)CC3)nc21`, > 119 µM (inactive). With `CCn1cc(C(=O)O)c(=O)c2cnc(N3CCN(C(=S)Nc4ccccc4OC)CC3)nc21` the figure was > 119 µM (inactive).

In the case of `CCn1cc(C(=O)O)c(=O)c2cnc(N3CCN(C(=S)NC(=O)c4cccc(C)c4)CC3)nc21`, the IC50 is > 39.5 µM (inactive). Under `CCn1cc(C(=O)O)c(=O)c2cnc(N3CCN(C(=S)Nc4ccc(Cl)cc4)CC3)nc21` stands > 39.5 µM (inactive).
